Reference: ChEMBL document CHEMBL3763084, “Design and synthesis of substituted pyrido[3,2-d]-1,2,3-triazines as potential Pim-1 inhibitors” (Bioorg Med Chem Lett, 2016)
The source made the active and inactive calls. The calls are words filed in the database; no cut-off is given here.

Assays:
[1] = biological target: T1, Serine/threonine-protein kinase pim-1 (Homo sapiens, UniProt P11309); assay: Inhibition of Pim 1 (unknown origin) after 50 mins by HTRF method
[2] = tested on: LNCaP; assay: Antiproliferative activity against human LNCAP cells after 96 hrs by MTT assay; type: functional, cell-based
[3] = Antiproliferative activity against human PC3 cells after 96 hrs by MTT assay; type: functional, cell-based; details: PC-3, 96 h
[4] = tested on: PC-3; assay: Effect on PIM1 expression in human PC3 cells at 5 to 20 uM after 24 hrs by western blot analysis; type: functional, cell-based
Outline: (§1)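 PC-3 cells were exposed for 24 h to the test compound at 0, 5, 10 or 20 μM, with DMSO as the negative control and a reference Pim-1 inhibitor at 10 μM. Lysates were analysed by western blot for BAD phospho-Ser112, 4E-BP1 phospho-Thr37/46, c-Myc and total Pim-1.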

[5] = biological target: T1, Serine/threonine-protein kinase pim-1; assay: Inhibition of Pim1 in human PC3 cells assessed as decrease in 4E-BP1 phosphorylation at Thr37/46 residue after 24 hrs by western blot analysis; type: cell-based; details: PC-3; outline: as §1
[6] = biological target: T1, Serine/threonine-protein kinase pim-1; assay: Inhibition of Pim1 in human PC3 cells assessed as decrease in BAD phosphorylation at Ser112 residue after 24 hrs by western blot analysis; type: cell-based; details: PC-3; outline: as §1
[7] = biological target: T1, Serine/threonine-protein kinase pim-1; assay: Inhibition of Pim1 in human PC3 cells assessed as decrease in c-Myc level at 5 to 20 uM after 24 hrs by western blot analysis; type: cell-based; details: PC-3; outline: as §1
[8] = biological target: T1, Serine/threonine-protein kinase pim-1; details: PC-3, 10 uM
[9] = biological target: T1, Serine/threonine-protein kinase pim-1; details: PC-3, 10 uM; remark: listed apart in the source
[10] = biological target: T1, Serine/threonine-protein kinase pim-1; details: PC-3, 10 uM; remark: listed apart in the source

Row | Compound | IC50 [1] [µM] | IC50 [2] [µM] | IC50 [3] [µM] | other results
1 | CCCCOc1ccc2nnnc(Nc3cccc(OC(F)(F)F)c3)c2n1 | > 10 |  |  | 
2 | CN1CCN(c2ccc3nnnc(Nc4cccc(OC(F)(F)F)c4)c3n2)CC1 | 0.6 | 20.3 | 24 | 
3 | FC(F)(F)Oc1cccc(Nc2nnnc3ccc(N4CCNCC4)nc23)c1 | 0.69 | 8.51 | 11.5 | 
4 | CCN1CCN(c2ccc3nnnc(Nc4cccc(OC(F)(F)F)c4)c3n2)CC1 | 2.04 | 14.3 | 16.9 | 
5 | FC(F)(F)Oc1cccc(Nc2nnnc3ccc(NCC4CCNCC4)nc23)c1 | 0.8 | 11.5 | 8.32 | 
6 | FC(F)(F)Oc1cccc(Nc2nnnc3ccc(Cl)nc23)c1 | > 10 | 8.62 | 5.99 | 
7 | FC(F)(F)Oc1cccc(Nc2nnnc3ccc(N4CCC(N5CCCCC5)CC4)nc23)c1 | 2.47 | 4.9 | 5.58 | 
8 | CC1CCN(c2ccc3nnnc(Nc4cccc(OC(F)(F)F)c4)c3n2)CC1 | > 10 |  |  | 
9 | CCOc1ccc2nnnc(Nc3cccc(OC(F)(F)F)c3)c2n1 | > 10 | > 100 | > 100 | 
10 | CC1CCCCN1c1ccc2nnnc(Nc3cccc(OC(F)(F)F)c3)c2n1 (stereo not given) | 1.31 |  |  | 

Continued, in another order:

Row | IC50 [1] [µM] | IC50 [2] [µM] | Compound | IC50 [3] [µM] | other results
11 | 1.45 | 31 | FC(F)(F)Oc1cccc(Nc2nnnc3ccc(N4CCOCC4)nc23)c1 | 41 | 
12 | 2.02 |  | COc1ccc2nnnc(Nc3cccc(OC(F)(F)F)c3)c2n1 |  | 
13 | > 10 | > 100 | CC(C)(C)OC(=O)N1CCC(CNc2ccc3nnnc(Nc4cccc(OC(F)(F)F)c4)c3n2)CC1 | > 100 | 
14 | 1.87 | 17.3 | CN1CCC(CNc2ccc3nnnc(Nc4cccc(OC(F)(F)F)c4)c3n2)CC1 | 15.8 | 
15 | > 10 | > 100 | FC(F)(F)Oc1cccc(Nc2nnnc3ccc(N4CCCC4)nc23)c1 | > 100 | 
16 | 2.1 | 42.9 | OCCNc1ccc2nnnc(Nc3cccc(OC(F)(F)F)c3)c2n1 | > 100 | 
17 | 1.08 | 10.7 | CC(C)N1CCN(c2ccc3nnnc(Nc4cccc(OC(F)(F)F)c4)c3n2)CC1 | 13.8 | 
18 | 1.05 | 10.7 | FC(F)(F)Oc1cccc(Nc2nnnc3ccc(N4CCC(N5CCCC5)CC4)nc23)c1 | 8.16 | Activity [4]: inactive; inhibition [5]: Dose-dependent effect; inhibition [6]: Dose-dependent effect; inhibition [7]: Active
19 |  | 6.85 | CN1CCC(CNc2ccc3ncc(-c4cccc(OC(F)(F)F)c4)n3n2)CC1 [SGI-1776] | 4.86 | inhibition [8]: Active; inhibition [9]: Active; inhibition [10]: Active
